The record followed here is article PMC7302971 (Bioorganic chemistry, 2020).

Like-named read-outs stand apart in the source and are kept apart here.

The term IC50 denotes the concentration at which inhibition is half-maximal.

The target in one experiment is HDAC1 (Homo sapiens, UniProt Q13547). In words: HDAC enzyme activity assay. The experiment is classed as biochemical. In a few lines:
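Commercial enzyme was preincubated with serial inhibitor dilutions for 60 min at 30 °C in 25 mM Tris-HCl pH 8.0, 75 mM KCl and 0.001% Pluronic F-127. Reaction was started with 50 μM Boc-Lys(acetyl)-AMC, run 60 min at 30 °C, and stopped with 4.17 μM SAHA. Trypsin (0.4 mg/ml) released AMC, read at Ex 350/Em 450 nm. IC50 came from a four-parameter logistic fit.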

The target in a further experiment is T1, HDAC7 (Homo sapiens, UniProt Q8WUI4).
T1 sequence (Q8WUI4 1-952): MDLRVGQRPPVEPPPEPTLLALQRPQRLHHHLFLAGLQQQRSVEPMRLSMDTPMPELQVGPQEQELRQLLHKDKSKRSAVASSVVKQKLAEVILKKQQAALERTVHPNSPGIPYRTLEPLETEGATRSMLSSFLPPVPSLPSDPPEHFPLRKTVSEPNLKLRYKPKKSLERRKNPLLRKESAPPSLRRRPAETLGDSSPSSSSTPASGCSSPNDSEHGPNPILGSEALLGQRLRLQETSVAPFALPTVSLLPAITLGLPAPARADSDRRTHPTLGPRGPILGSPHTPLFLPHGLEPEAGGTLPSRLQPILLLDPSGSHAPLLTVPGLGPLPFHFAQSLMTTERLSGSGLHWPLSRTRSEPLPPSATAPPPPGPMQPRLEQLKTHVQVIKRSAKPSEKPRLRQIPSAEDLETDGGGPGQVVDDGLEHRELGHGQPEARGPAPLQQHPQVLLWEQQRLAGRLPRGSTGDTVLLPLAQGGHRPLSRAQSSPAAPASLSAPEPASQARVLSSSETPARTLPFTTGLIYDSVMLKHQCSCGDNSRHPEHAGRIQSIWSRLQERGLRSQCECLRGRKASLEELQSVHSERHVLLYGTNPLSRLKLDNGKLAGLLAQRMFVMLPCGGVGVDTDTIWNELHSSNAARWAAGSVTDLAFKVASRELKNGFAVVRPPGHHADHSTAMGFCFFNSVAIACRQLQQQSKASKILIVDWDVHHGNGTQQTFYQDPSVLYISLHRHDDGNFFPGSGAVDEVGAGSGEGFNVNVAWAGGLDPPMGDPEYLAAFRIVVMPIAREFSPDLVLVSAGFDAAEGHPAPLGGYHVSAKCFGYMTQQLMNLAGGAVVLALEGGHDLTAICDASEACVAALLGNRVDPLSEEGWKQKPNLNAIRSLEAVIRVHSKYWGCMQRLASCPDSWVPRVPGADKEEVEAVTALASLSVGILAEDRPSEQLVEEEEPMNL
In words: HDAC enzyme activity assay. It counts as biochemical. The method, boiled down:
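Commercial HDAC7 was preincubated with serial inhibitor dilutions for 60 min at 30 °C in 25 mM Tris-HCl pH 8.0, 75 mM KCl and 0.001% Pluronic F-127. The AMC-substrate reaction ran 60 min at 30 °C, followed by trypsin development and fluorescence reading at Ex 350/Em 450 nm. IC50 came from a four-parameter logistic fit.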

The next experiment has as its target HDAC4 (Homo sapiens, UniProt P56524). In words: HDAC enzyme activity assay. The settings on record: for remaining activity at 50 µM: read-out: Residual HDAC4 activity at 50 μM. It counts as biochemical. In a few lines:
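HDAC4 and HDAC8 were in-house recombinant enzymes. Each was preincubated with inhibitor, either a single 50 μM screen or serial dilutions, for 60 min at 30 °C in Tris-HCl pH 8.0/KCl/Pluronic buffer. Substrate was 20 μM Boc-Lys(trifluoroacetyl)-AMC for 60 min at 30 °C, stopped with 1.7 μM SATFMK, and developed with trypsin. AMC fluorescence was read at 350/450 nm and reported as residual activity or as IC50 from a four-parameter logistic fit.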

The next experiment concerns the target T2, HDAC8 (Homo sapiens, UniProt Q9BY41).
T2 sequence (Q9BY41 1-377): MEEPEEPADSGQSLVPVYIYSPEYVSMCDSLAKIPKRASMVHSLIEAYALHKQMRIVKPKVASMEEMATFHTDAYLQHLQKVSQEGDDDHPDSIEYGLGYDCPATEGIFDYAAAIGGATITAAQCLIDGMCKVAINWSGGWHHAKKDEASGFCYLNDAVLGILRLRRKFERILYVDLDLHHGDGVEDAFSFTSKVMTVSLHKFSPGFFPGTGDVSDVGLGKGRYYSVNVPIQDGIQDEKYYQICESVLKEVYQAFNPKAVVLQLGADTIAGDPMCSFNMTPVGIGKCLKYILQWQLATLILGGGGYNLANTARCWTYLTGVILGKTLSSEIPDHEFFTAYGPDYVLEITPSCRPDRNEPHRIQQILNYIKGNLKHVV
Put plainly: Thermal shift assay. It counts as binding.

The target of the next experiment is T3, GLUT1 (Homo sapiens, UniProt P11166).
T3 sequence (P11166 1-492): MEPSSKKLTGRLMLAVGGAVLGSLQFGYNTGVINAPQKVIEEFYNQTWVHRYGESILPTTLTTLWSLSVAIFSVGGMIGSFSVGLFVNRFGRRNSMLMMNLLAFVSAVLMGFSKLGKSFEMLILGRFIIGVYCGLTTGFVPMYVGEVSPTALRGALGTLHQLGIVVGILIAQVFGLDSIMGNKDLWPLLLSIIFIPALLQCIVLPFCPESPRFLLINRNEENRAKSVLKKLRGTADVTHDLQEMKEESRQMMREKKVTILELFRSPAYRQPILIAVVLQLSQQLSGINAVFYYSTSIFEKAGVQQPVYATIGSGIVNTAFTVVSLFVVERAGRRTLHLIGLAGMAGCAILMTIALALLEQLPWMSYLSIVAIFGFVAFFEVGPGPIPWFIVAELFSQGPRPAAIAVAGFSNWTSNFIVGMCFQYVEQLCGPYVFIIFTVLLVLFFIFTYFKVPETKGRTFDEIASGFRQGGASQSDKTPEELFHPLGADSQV
Put plainly: GLUT transport inhibition assay in hxt0 yeast cells. It counts as cell-based. In a few lines: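 hxt0 yeast (VW4000fgy1) expressing human GLUT1 was grown at 30 °C in SC-uracil, first on 2% maltose, then on 2% glucose. Cells were PBS-washed (pH 7.4) to OD600 ~10. Test compound was varied from 0.1 to 100 μM. Uptake of 5 mM 14C-glucose ran 10 min and was stopped with ice-cold quench buffer (pH 5.5). Cells were filtered and counted by scintillation.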

The test system of the next experiment is GLUT5. In words: GLUT transport inhibition assay in hxt0 yeast cells. The experiment is classed as cell-based, human. The settings on record: 50 μM compound, 10 mM C14-fructose. In a few lines:
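Human GLUT4 was expressed in VW4000fgy1erg4 yeast (1% maltose, then 0.2% glucose, SC-uracil). GLUT5 was expressed in VW4000 (YEP with 2% maltose and G418, then 2% fructose). PBS-washed cells were exposed to 50 μM test compound. Uptake of 14C-glucose (5 mM, GLUT4) or 14C-fructose (10 mM, GLUT5) ran 10 min, followed by quench, filtration and scintillation counting. Activity was relative to 1% DMSO and to saturating phloretin (GLUT4) or MSNBA (GLUT5). Triplicates.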

Setting [1] is: read-out: IC50 HDAC4, HDAC panel, no unit in table, text b26: micromolar range.

Chain of HDAC4 (P56524 648-1057 limits assumed): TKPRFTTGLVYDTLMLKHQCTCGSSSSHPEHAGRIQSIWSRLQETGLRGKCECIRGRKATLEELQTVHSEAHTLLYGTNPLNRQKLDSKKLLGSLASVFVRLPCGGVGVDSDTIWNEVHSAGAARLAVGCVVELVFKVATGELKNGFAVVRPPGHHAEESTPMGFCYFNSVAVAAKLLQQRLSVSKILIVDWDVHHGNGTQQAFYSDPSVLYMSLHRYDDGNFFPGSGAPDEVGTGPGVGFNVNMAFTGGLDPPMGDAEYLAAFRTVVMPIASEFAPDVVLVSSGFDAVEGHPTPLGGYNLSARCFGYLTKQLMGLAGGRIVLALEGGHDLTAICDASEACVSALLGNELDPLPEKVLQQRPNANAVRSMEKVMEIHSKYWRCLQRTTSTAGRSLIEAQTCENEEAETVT
Chain of HDAC1 (Q13547 whole entry): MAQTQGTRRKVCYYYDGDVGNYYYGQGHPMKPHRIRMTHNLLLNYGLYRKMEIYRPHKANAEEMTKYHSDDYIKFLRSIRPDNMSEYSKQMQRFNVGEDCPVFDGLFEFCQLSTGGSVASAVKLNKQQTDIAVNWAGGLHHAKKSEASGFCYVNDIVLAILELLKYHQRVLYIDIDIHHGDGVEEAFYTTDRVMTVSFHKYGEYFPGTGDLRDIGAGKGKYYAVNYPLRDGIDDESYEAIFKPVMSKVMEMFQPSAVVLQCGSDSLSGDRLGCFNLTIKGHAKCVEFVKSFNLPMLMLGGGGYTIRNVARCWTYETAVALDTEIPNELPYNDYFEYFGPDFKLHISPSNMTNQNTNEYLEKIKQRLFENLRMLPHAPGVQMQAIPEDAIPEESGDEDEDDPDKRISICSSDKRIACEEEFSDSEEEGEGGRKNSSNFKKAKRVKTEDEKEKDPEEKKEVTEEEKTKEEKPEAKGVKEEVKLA

Regarding `Cc1c(NC(=O)CN2C(=O)SC(=Cc3ccccn3)C2=O)c(=O)n(-c2ccccc2)n1C` [Compound P10, N-(1,5-dimethyl-3-oxo-2-phenyl-2,3-dihydro-1H-pyrazol-4-yl)-2-(2,4-dioxo-5-(pyridin-2-ylmethylene)thiazolidin-3-yl)acetamide], the IC50 on HDAC1, against HDAC7, at HDAC4 and on HDAC4 (setting [1]) was over 50 µM each time. Also, the remaining activity at 50 µM at HDAC4 was 76%. Moreover, on HDAC8, the “Thermal shift (ΔT), stabilizing effect on HDAC8” value is on record as “did not confer significant stability to the protein”.
With `O=C(CN1C(=O)SC(=Cc2ccccn2)C1=O)Nc1nc2ccccc2s1` [Compound P19, N-(benzo[d]thiazol-2-yl)-2-(2,4-dioxo-5-(pyridin-2-ylmethylene)thiazolidin-3-yl)acetamide], the 50% inhibitory concentration (IC50) against GLUT1 is 28.2 µM; against HDAC1, over 50 µM; on HDAC7 it was over 50 µM; against HDAC4 it was over 50 µM; on HDAC4 (setting [1]), over 50 µM. Further, the “relative transport activity of GLUT5” value in the experiment on GLUT5 was “ineffective”. Further, the remaining activity at 50 µM at HDAC4 came out at 97%. The “Thermal shift (ΔT), stabilizing effect on HDAC8” value on HDAC8 was “about 0.3 °C”.
